{
  "source": "paper PMC10041999",
  "about": "(Journal of chemical information and modeling, 2022)",
  "target": "T1, VapC1 (Haemophilus influenzae, UniProt Q4QNL7)",
  "T1 sequence (Q4QNL7 1-134)": "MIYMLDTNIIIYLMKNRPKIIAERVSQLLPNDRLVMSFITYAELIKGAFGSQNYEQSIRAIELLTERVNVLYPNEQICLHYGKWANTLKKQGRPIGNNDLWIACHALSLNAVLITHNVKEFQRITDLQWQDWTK",
  "assay": "Biochemical VapC1 ribonuclease activity assay",
  "design": "species or system nontypeable Haemophilus influenzae",
  "procedure,_shortened": "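Purified VapC1 (296 nM final) was preincubated with test compound, aurintricarboxylic acid positive control or DMSO for 30 min at room temperature in 1X RNaseAlert reaction buffer. Custom RNA substrate (5' Cy5, 3' Iowa Black RQ quencher; 100 nM final) was then added. Fluorescence (Ex 618, Em 671 nm) was read immediately and at 75 min. Activity was taken as the change between readings. Concentration-response used eleven concentrations.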",
  "data": [
    {"compound": "Clc1ccc(C(c2ccc(Cl)cc2)n2cc[n+](C[C@@H](OCc3ccc(Cl)cc3Cl)c3ccc(Cl)cc3Cl)c2)cc1", "note": "[NCGC00015233]", "values": [
      {"measurement": "VapC1 inhibitor (result in words)", "value": "confirmed VapC1 inhibtors"}
    ]}
  ]
}
